Our source for the cytotoxicity values is ChEMBL document CHEMBL4513216, “Probing the Open Global Health Chemical Diversity Library for Multistage-Active Starting Points for Next-Generation Antimalarials” (ACS Infect Dis, 2020).

This data set is described as follows: Toxicity liver stage against HepG2, at 10uM. Type of data set: cell-based. On the set-up: test concentration 10 uM, cell line HepG2-A16-CD81EGFP. To be noted: human, HepG2-A16-CD81EGFP cells; read-out: INHIBITION
The gist of the method:
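Uninfected HepG2-A16-CD81EGFP cells, 3 × 10^3 per well, 1536-well, plated on prespotted compound at 10 μM final, parasite-free screening media added to match infected plates; puromycin 10 μM positive, DMSO 0.5% negative; run in parallel with 48 h PbLuc assay at 37 °C, 5% CO2; viability by CellTiter-Glo luminescence, normalized to controls.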
With `Cc1nc(CCNC(=O)Nc2cc(C(F)(F)F)c[nH]c2=O)cs1`, the cytotoxicity at 10 µM amounted to 0.614%.
The figure for `O=C1CCCN1CCCC(=O)N1CCC2(CC1)[C@H](O)C[C@@H]2O` is -2.38%.
Turning to `CCn1c(C2CCCN2Cc2noc(C(C)(C)C)n2)nc2ccccc21` (configuration not stated), the cytotoxicity at 10 µM turned out to be 3.18%.
As to `CC(NC(=O)N1CCC(CC(N)=O)CC1)c1csc2ccccc12` (configuration not stated), the cytotoxicity at 10 µM was 1.73%.
As for `CCc1nc(CN2CCCN(C(=O)c3occc3C)CC2)cs1`, the cytotoxicity at 10 µM was -21.9%.
As for `Cc1cccc(C)c1OC1CCN(Cc2ccn(C)c(=O)c2)CC1`, the cytotoxicity at 10 µM is -2.95%.
Turning to `CCN(C)S(=O)(=O)c1ccc(Cl)cc1C#N`, the cytotoxicity at 10 µM is -36.9%.
`Cc1cc2c(c(=O)n1CCC(=O)O)C=CC(C)(C)O2`: the cytotoxicity at 10 µM came out at 10.8%.
With `COc1ccc(-c2nnc(SC(C)C(=O)NC3CC3)[nH]2)c(OC)c1` (configuration not stated), the cytotoxicity at 10 µM turned out to be 45.3%.
For `CSCCC(Nc1nc(C)cc(C)n1)C(=O)NC1CC1` (configuration not stated), the cytotoxicity at 10 µM was -15.3%.
With `Cc1nc(N2CCCOC(Cn3cccn3)C2)c2sccc2n1` (configuration not stated), the cytotoxicity at 10 µM is 35.5%.
As to `CCO[C@@H]1CO[C@@]2(CCCN(S(=O)(=O)c3cccnc3)C2)C1`, the cytotoxicity at 10 µM was -0.156%.
As for `Cc1cc(N)nc(C2(C)CCCN2C(=O)Cc2ccc(F)cc2)n1` (configuration not stated), the cytotoxicity at 10 µM is -27.5%.
With `Cc1nc(C2CCCN2C(=O)c2csc3c2CCCC3)no1` (configuration not stated), the cytotoxicity at 10 µM was -10.3%.
Take `CC(=O)NCc1cc(-c2cccs2)n(C2CCCC2)n1`: the cytotoxicity at 10 µM turned out to be 3.29%.
The figure for `O=C(Cc1ccsc1)N1CCCC(CNS(=O)(=O)Cc2ccccc2)C1` (configuration not stated) is 4.24%; for `Cc1cccc(CN(Cc2ccccn2)S(=O)(=O)N(C)C(C)C)c1` it is -5.02%.
For the molecule `N#CC(NC(=O)CC(F)(F)F)c1ccsc1` (configuration not stated), the cytotoxicity at 10 µM was 7.61%.
As to `CCC1=N[C@@]2(CC[C@@H]3CN(CC(=O)N(C)C)C[C@@H]32)C(=O)N1CC(C)C`, the cytotoxicity at 10 µM came to 8.18%.
Regarding `CS(=O)(=O)N1CCCC12CCN(Cc1ccoc1)CC2`, the cytotoxicity at 10 µM is -3.98%.
On to `CC(C)C(O)C(C)(C)CNC(=O)NCc1ccc(-n2cncn2)cc1` (configuration not stated), for which the cytotoxicity at 10 µM is -8.14%.
On to `Cn1c(N)nnc1SCC1OCCc2ccccc21` (configuration not stated), for which the cytotoxicity at 10 µM turned out to be 0.355%.
As for `CNC(=O)CNC(=O)Nc1ccc(F)c(Br)c1`, the cytotoxicity at 10 µM amounted to 7.92%.
For the molecule `NC(=O)NC1CCN(Cc2ccc3c(c2)CCC3)CC1`, the cytotoxicity at 10 µM was -3.19%.
Take `CCc1nccn1C1CCCN(C(=O)c2ccc3c(c2)nnn3C)C1` (configuration not stated): the cytotoxicity at 10 µM was -10.6%.
With `Cc1cc(C)n(Cc2ccc(C(=O)N3CCOCC3(C)C)cc2)n1`, the cytotoxicity at 10 µM was -9.23%.
In the case of `Clc1ccc(COCC2CCN(Cc3ccccn3)CC2)cc1`, the cytotoxicity at 10 µM stood at 4.94%.
Turning to `COCC[C@]1(O)CCN(Cc2ccccn2)C[C@H]1C`, the cytotoxicity at 10 µM is -7.72%.
`CCC1CCCCN1C(=O)c1ccc2[nH]nnc2c1` (configuration not stated): the cytotoxicity at 10 µM is -10.7%.
Turning to `O=C(CCc1ccco1)N1CCCN(Cc2cscn2)CC1`, the cytotoxicity at 10 µM came to 3.28%.
For `CN(CCCNC(=O)NCc1ccncc1)CC(F)(F)F`, the cytotoxicity at 10 µM came to 1.85%.
As to `CCCc1nc(C(C)(C)NC(=O)C2CC(=O)N(C3CC3)C2)no1` (configuration not stated), the cytotoxicity at 10 µM was -4.41%.
Consider `CC(=O)N1CCCC(c2cccc(-n3ccnc3)n2)C1` (configuration not stated), for which the cytotoxicity at 10 µM was -9.08%.
In the case of `Cc1ccc(S(=O)(=O)N2CC[C@@H]3C[C@H](NC(=O)c4ccncc4)[C@@H]32)cc1`, the cytotoxicity at 10 µM worked out at 0.385%.
With `CCS(=O)(=O)N1CCc2nnc(CN(C)C(C)C)n2CC1`, the cytotoxicity at 10 µM amounted to 0.872%.
Consider `O=C(N1CCCC1)N1CCN(c2ccc(Cl)nn2)C(=O)C1`, for which the cytotoxicity at 10 µM was 7.33%.
In the case of `CCOc1ccnc(N2CCN(C(=O)c3cc(Cl)c[nH]3)CC2)n1`, the cytotoxicity at 10 µM is -9.29%.
For `CN1CCN(C(=O)C2CC=CC2)c2ccccc21`, the cytotoxicity at 10 µM stood at 14.9%.
With `CN(Cc1ccncc1)C(CO)c1cccc(Br)c1` (configuration not stated), the cytotoxicity at 10 µM was determined as 15.4%.
Turning to `N#Cc1ccc(C(=O)O)nc1C=Cc1cccc(F)c1`, the cytotoxicity at 10 µM is 8%.
Turning to `CC(=O)N1CC[C@H]2OCC[C@@H](C(=O)Nc3cccnc3C)[C@H]2C1`, the cytotoxicity at 10 µM worked out at 0.0861%.
As to `c1cnc(N2CCCC3(CCN(c4ncccn4)C3)C2)nc1` (configuration not stated), the cytotoxicity at 10 µM is -151%.
The figure for `COCCOCC(=O)Nc1cc(C)ccc1F` is 3.91%; for `CN(Cc1cc(C(C)(C)C)n[nH]1)C(=O)c1ccccc1C1CCNC1` (configuration not stated) it is -2.32%.
Consider `CN(C)C(=O)N1CCC2(CC1)CN(CC1CC1)CC21CCNC1=O` (configuration not stated), for which the cytotoxicity at 10 µM amounted to 3.67%.
Consider `CC(C)NC(=O)N1CCN(CC2CC2)CC2(CC(=O)N(C)C2)C1` (configuration not stated), for which the cytotoxicity at 10 µM is -1.34%.
The figure for `COc1ccc(OC2CCN(C(=O)c3ccc(C)[nH]c3=O)CC2)cc1` is -3.22%; for `Cn1cc(CN2CCCn3cnc(COCC4CC4)c3C2)cn1` it is -6.66%; for `CNC(=O)C1Cn2ccnc2C2(CCN(Cc3cccnc3)CC2)O1` (configuration not stated) it is -3.37%.
On to `O=C(C[S+]([O-])Cc1cccc(F)c1)NC1CCCC1` (configuration not stated), for which the cytotoxicity at 10 µM stood at 1.79%.
`CC(=O)N1CCOCC2(CCN(Cc3ccc(C)s3)CC2)C1`: the cytotoxicity at 10 µM is -5.39%.
On to `O=C1N[C@@H]2CCN(C(=O)c3ccccc3)[C@@H]2C(=O)N1c1ccc(F)cc1`, for which the cytotoxicity at 10 µM was determined as 7.62%.
Consider `Cc1ncsc1C(=O)N(Cc1cccnc1)C1CC1`, for which the cytotoxicity at 10 µM was -4.84%.
In the case of `N#Cc1ccc(C(=O)N2C[C@H](OCc3cccnc3)[C@H]3COC[C@H]32)cc1`, the cytotoxicity at 10 µM was 5.38%.
For the molecule `Cc1nn(C)c2c(NCCn3cccn3)ncnc12`, the cytotoxicity at 10 µM was -1.26%.
`CC(NC(=O)C1CC1)c1cc(O)nc(-c2cccnc2)n1` (configuration not stated): the cytotoxicity at 10 µM was 2.67%.
As to `O=C(OCc1cccs1)c1cccc(C(=O)N2CCCC2)n1`, the cytotoxicity at 10 µM was -1.11%.
The figure for `CCN(Cc1ccccn1)C1CCN(c2ccccc2)C1=O` (configuration not stated) is 4.34%; for `CNC(=O)c1ccc(C2CN(Cc3ccc(F)cc3)CCO2)nc1` (configuration not stated) it is -0.378%; for `CCn1ccnc1CNCc1ccc(C)cc1OC(C)(C)C` it is 1.03%.
For the molecule `CC(=O)Nc1ccc2c(c1)nc1n2[C@@H](CNCc2ccccc2)COC1`, the cytotoxicity at 10 µM is -10.2%.
`CCCN(C)CCC(=O)N1CCCC1Cn1cccn1` (configuration not stated): the cytotoxicity at 10 µM was -16.9%.
Regarding `O=C(c1cccnc1)N1CCO[C@@H]2CNC[C@@H]21`, the cytotoxicity at 10 µM was -103%.
With `O=C(c1ccnnc1)N1CCC2(CCN(c3ccsc3)C2=O)C1` (configuration not stated), the cytotoxicity at 10 µM is -139%.
For the molecule `CCC(C)c1noc(C2CCN(C(=O)c3cccnc3)CC2)n1` (configuration not stated), the cytotoxicity at 10 µM was -10.7%.
For the molecule `Cn1ncc2c(N3CCCC(C)(O)C3)nc(C(C)(C)C)nc21` (configuration not stated), the cytotoxicity at 10 µM was -43.6%.
The figure for `Cc1ccc(C(=O)NCCC2CN(C3CCCC3)CCO2)c(C)c1` (configuration not stated) is -3.76%; for `Cc1ccccc1C(=O)N1CC(C(=O)NCC2CC2)C2(CCOCC2)C1` (configuration not stated) it is 3.54%; for `CCOCC1CCN(C(=O)Nc2ccc3c(c2)CCCO3)C1` (configuration not stated) it is 10.6%.
As for `Cc1ccccc1C(C#N)NC(=O)c1cccc2c1OCCO2` (configuration not stated), the cytotoxicity at 10 µM is -3.38%.
With `Cc1nc(C)n(CC2CCCN2CCOc2ccc(F)cc2)n1` (configuration not stated), the cytotoxicity at 10 µM was determined as 3.06%.
For the molecule `Cc1ccc(C(N)c2cccc(S(C)(=O)=O)c2)c(C)c1` (configuration not stated), the cytotoxicity at 10 µM is -6.44%.
